# Results from different studies.
# Target: Tyrosine-protein kinase SYK (SYK, Homo sapiens, UniProt P43405)
SMILES,assay,setting,remaining binding [%]
O=C(c1ccc(Nc2ncc(Cl)c(-c3ccc(Cl)s3)n2)cc1)N1CCC(N2CCCC2)CC1,"binding, competition with immobilised ligand",1 µM,43
Cc1cc(-n2nc(Cc3cc(F)cc(C(F)(F)F)c3)nc2C)ccc1C(N)=O,"cell-free assay, competition with immobilised ligand",1 µM,87
O=C(c1ccc(Nc2nccc(-c3cc4ccccc4s3)n2)cc1)N1CCC(N2CCCC2)CC1,"binding, competition with immobilised ligand",1 µM,31
O=C(Nc1cccnn1)N1CCC(=Cc2cccc(Oc3ccc(C(F)(F)F)cn3)c2)CC1,"cell-free assay, competition with immobilised ligand",1 µM,100
CCN1CCN(Cc2ccc(C(=O)Nc3ccc(C)c(Oc4ccc5c(c4)CC(=O)N5)c3)cc2C(F)(F)F)CC1,"binding, competition with immobilised ligand",1 µM,100
N[C@@H]1CCN(c2nccc(-c3cnn4ncccc34)n2)C1,binding,1 µM,100
COc1ccc2c(c1)O[C@H](c1ccc(OC)c(OC)c1)C[C@@H]2NC(=O)C1(c2ccc3c(c2)OC(F)(F)O3)CC1,"cell-free assay, competition with immobilised ligand",1 µM,100
CN(CCCC(F)(F)F)c1nccc(-c2cnn3ncccc23)n1,binding,1 µM,76
CN(C)c1ncnc(-c2ccc3nc(Nc4cc(CN5CCN(C(=O)CC(F)(F)F)CC5)ccn4)[nH]c3c2)c1Cl,"cell-free assay, competition with immobilised ligand",1 µM,96
CN(C)c1nccc(-c2cnn3ncccc23)n1,binding,1 µM,100
O=C(Nc1c[nH]nc1C(=O)NC1CCNCC1)c1cc(F)cc(F)c1,"binding, competition with immobilised ligand",1 µM,100
CCc1ccccc1C(=O)Nc1n[nH]c2c(C)c(F)c(C3C(C#N)=C(C)N(C)C(C)=C3C#N)cc12,"cell-free assay, competition with immobilised ligand",1 µM,100
C[C@@H]1CCN(c2nccc(-c3cnn4ncccc34)n2)C1,binding,1 µM,84
COc1cnc(Nc2cccc(S(N)(=O)=O)c2)nc1N1CCN(c2ccccc2)C(=O)C1,"binding, competition with immobilised ligand",1 µM,100
CN(C)c1nccc(-c2cnc3ncccn23)n1,binding,1 µM,78
O=C(NCCCN1CCOCC1)c1ccc(Nc2nccc(-c3cc4ccccc4s3)n2)cc1,"binding, competition with immobilised ligand",1 µM,17
O=c1nc(-c2ccccn2)sc2ccccc12,"cell-free assay, competition with immobilised ligand",1 µM,97
c1cncc(-c2cccc(Nc3nccc(NC4CCCCC4)n3)c2)c1,"binding, competition with immobilised ligand",10 µM,16
FC(F)(F)Oc1cccc(-c2cnc3ccc(-c4ccncc4)nn23)c1,"binding, competition with immobilised ligand",5 µM,64
CN(C)c1ncc(F)c(-c2cnn3ncccc23)n1,binding,1 µM,76
